Assay results taken from ChEMBL document CHEMBL4811251 (Eur J Med Chem, 2021).

How the values were obtained:
[1] = Clearance in Sprague-Dawley rat at 5 mg/kg, iv measured upto 24 hrs by LC/MS/MS analysis; type: ADME, organism-based; conditions: in vivo
[2] = Tmax in BALB/c mouse at 2 mg/kg, iv measured upto 24 hrs by LC/MS/MS analysis; type: ADME, organism-based; conditions: in vivo
[3] = AUC in Sprague-Dawley rat at 5 mg/kg, iv measured upto 24 hrs by LC/MS/MS analysis; type: ADME, organism-based; set-up: route intravenous, dose 5 mg/kg, time <=24; conditions: in vivo
[4] = target: Macrophage colony-stimulating factor 1 receptor (Homo sapiens, UniProt P07333); assay: Inhibition of human CSF1R at 1 uM using KKKSPGEYVNIEFG as substrate incubated for 40 mins in presence of [gamma-33ATP] by scintillation counting based radiometry assay relative to control
Chain of Macrophage colony-stimulating factor 1 receptor (P07333 whole entry): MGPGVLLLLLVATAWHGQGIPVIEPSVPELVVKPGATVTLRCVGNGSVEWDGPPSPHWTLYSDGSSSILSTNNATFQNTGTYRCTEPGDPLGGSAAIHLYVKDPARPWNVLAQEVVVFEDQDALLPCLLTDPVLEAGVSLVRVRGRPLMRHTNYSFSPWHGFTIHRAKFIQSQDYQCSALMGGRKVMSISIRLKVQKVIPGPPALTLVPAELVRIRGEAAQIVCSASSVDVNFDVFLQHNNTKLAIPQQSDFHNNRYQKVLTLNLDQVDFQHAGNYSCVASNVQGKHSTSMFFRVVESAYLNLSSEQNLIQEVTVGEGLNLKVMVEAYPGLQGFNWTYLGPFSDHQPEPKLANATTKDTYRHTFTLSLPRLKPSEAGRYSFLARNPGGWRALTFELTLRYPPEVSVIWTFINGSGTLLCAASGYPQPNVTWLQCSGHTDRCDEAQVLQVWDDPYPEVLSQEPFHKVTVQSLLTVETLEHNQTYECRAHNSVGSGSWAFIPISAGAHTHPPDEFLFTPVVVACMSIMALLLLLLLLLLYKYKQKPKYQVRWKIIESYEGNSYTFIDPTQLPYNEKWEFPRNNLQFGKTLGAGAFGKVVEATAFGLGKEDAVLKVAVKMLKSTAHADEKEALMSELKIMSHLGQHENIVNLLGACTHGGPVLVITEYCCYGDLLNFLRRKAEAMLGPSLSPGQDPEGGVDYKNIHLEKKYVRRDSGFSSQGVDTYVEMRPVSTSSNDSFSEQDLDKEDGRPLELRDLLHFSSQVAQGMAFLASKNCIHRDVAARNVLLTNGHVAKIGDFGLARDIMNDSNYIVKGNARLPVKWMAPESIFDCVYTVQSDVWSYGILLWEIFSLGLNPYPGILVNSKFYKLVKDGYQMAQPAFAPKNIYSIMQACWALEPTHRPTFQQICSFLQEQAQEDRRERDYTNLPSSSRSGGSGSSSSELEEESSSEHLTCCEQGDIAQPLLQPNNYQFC

[5] = target: Glycogen synthase kinase-3 beta (Homo sapiens) (UniProt P49841); assay: Inhibition of GSK3beta (unknown origin) assessed as residual activity at 1 uM relative to control
Chain of Glycogen synthase kinase-3 beta (Homo sapiens) (P49841 whole entry, looked up): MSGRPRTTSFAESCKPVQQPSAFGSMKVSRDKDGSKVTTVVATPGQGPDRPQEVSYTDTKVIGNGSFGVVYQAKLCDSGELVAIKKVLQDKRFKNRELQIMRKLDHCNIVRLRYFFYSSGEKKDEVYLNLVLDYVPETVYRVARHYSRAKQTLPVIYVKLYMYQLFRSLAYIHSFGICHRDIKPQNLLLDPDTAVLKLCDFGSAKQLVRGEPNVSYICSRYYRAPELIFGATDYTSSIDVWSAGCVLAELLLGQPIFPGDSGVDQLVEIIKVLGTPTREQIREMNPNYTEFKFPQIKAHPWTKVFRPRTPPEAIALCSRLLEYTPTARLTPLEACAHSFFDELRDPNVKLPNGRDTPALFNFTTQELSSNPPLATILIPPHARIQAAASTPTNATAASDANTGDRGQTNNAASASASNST

[6] = target: T1, Receptor-type tyrosine-protein kinase FLT3 (Homo sapiens, UniProt P36888); assay: Inhibition of human FLT3 using EAIYAAPFAKKK as substrate incubated for 40 mins in presence of [gamma-33ATP] by scintillation counting based radiometry assay
T1 sequence (P36888 whole entry): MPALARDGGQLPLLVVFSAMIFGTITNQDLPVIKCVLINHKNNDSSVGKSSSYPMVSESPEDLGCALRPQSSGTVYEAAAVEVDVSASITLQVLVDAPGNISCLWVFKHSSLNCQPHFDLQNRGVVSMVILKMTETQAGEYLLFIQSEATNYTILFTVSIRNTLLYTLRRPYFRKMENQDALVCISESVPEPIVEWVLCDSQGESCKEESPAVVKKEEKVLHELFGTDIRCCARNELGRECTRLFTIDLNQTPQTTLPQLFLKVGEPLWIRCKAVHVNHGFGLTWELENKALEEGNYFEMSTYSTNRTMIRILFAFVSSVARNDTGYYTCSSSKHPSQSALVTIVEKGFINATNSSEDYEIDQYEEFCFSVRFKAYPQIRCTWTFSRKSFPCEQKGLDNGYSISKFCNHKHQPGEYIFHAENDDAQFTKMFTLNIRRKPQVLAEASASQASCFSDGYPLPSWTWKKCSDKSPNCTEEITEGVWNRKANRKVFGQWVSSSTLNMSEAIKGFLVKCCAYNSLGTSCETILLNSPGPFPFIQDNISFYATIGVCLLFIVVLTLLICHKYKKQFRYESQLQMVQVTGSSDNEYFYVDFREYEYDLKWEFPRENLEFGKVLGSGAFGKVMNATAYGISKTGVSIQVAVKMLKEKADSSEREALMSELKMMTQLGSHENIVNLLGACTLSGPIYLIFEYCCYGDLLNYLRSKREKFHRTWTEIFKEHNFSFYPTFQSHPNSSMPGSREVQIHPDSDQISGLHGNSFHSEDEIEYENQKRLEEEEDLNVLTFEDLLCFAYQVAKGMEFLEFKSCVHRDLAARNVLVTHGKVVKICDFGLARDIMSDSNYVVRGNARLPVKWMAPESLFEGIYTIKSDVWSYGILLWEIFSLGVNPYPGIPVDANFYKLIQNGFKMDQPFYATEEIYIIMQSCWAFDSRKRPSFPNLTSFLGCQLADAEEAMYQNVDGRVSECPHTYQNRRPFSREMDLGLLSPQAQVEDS

[7] = system: MDA-MB-468; assay: Antiproliferative activity against human MDA-MB-468 cells assessed as growth inhibition incubated for 72 hrs by MTT assay; type: functional
[8] = Tmax in BALB/c mouse at 10 mg/kg, po measured upto 24 hrs by LC/MS/MS analysis; type: ADME, organism-based; conditions: in vivo
[9] = Half life in BALB/c mouse at 10 mg/kg, po measured upto 24 hrs by LC/MS/MS analysis; type: ADME, organism-based; conditions: in vivo
[10] = Tmax in Sprague-Dawley rat at 5 mg/kg, iv measured upto 24 hrs by LC/MS/MS analysis; type: ADME, organism-based; conditions: in vivo
[11] = Volume of distribution at steady state in Sprague-Dawley rat at 5 mg/kg, iv measured upto 24 hrs by LC/MS/MS analysis; type: ADME, organism-based; conditions: in vivo, read-out: Vdss
[12] = Tmax in Sprague-Dawley rat at 20 mg/kg, po measured upto 24 hrs by LC/MS/MS analysis; type: ADME, organism-based; conditions: in vivo
[13] = system: MV4-11; assay: Induction of apoptosis in human MV4-11 cells assessed as viable cells at 10 uM after 72 hrs by Annexin V FITC/PI staining based flow cytometry analysis (reference value: 93.63%); type: functional; conditions: read-out: Activity
[14] = AUC in Sprague-Dawley rat at 20 mg/kg, po measured upto 24 hrs by LC/MS/MS analysis; type: ADME, organism-based; set-up: route oral, dose 20 mg/kg, time <=24; conditions: in vivo
[15] = system: MV4-11; assay: Induction of cell cylce arrest in human MV4-11 cells assessed as accumulation of cells at sub G1 phase at 3 uM after 72 hrs by RNase A/propidium iodide staining based flow cytometry (reference value: 1.58%); type: functional
Method in brief: (§1)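 MV4-11 cells were seeded at 8 × 10⁴, held overnight at 37 °C with 5% CO2, then treated 72 h at 3 or 10 µM against a DMSO diluent control. Pellets were fixed in 70% ethanol on ice for 15 min, then stained 1 h at room temperature with PI, 0.1 mg/mL RNase A and 0.05% Triton X-100. Sub-G1, G1, S and G2/M fractions were read by flow cytometry.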

[16] = Dissociation constant, pKa of the compound by fast UV-spectrometric titration method; type: physicochemical
[17] = system: U-937; assay: Antiproliferative activity against human U937 cells assessed as growth inhibition incubated for 72 hrs by MTT assay; type: functional
[18] = Clearance in BALB/c mouse at 2 mg/kg, iv measured upto 24 hrs by LC/MS/MS analysis; type: ADME, organism-based; conditions: in vivo
[19] = system: MV4-11; assay: Induction of cell cylce arrest in human MV4-11 cells assessed as accumulation of cells at G2 phase at 10 uM after 72 hrs by RNase A/propidium iodide staining based flow cytometry (reference value: 12.61%); type: functional; method in brief: as §1
[20] = Oral bioavailability in Sprague-Dawley rat at 20 mg/kg measured upto 24 hrs by LC/MS/MS analysis; type: ADME, organism-based; conditions: in vivo
[21] = Half life in Sprague-Dawley rat at 5 mg/kg, iv measured upto 24 hrs by LC/MS/MS analysis; type: ADME, organism-based; conditions: in vivo
[22] = system: A2780; assay: Antiproliferative activity against human A2780 cells assessed as growth inhibition incubated for 72 hrs by MTT assay; type: functional
[23] = system: MV4-11; assay: Induction of apoptosis in human MV4-11 cells assessed as necrotic cells at 10 uM after 72 hrs by Annexin V FITC/PI staining based flow cytometry analysis (reference value: 0.23%); type: functional
[24] = system: MV4-11; assay: Induction of cell cylce arrest in human MV4-11 cells assessed as accumulation of cells at sub G1 phase at 10 uM after 72 hrs by RNase A/propidium iodide staining based flow cytometry (reference value: 1.58%); type: functional; method in brief: as §1
[25] = AUC in BALB/c mouse at 2 mg/kg, iv measured upto 24 hrs by LC/MS/MS analysis; type: ADME, organism-based; set-up: route intravenous, dose 2 mg/kg, time <=24; conditions: in vivo
[26] = AUC in BALB/c mouse at 10 mg/kg, po measured upto 24 hrs by LC/MS/MS analysis; type: ADME, organism-based; set-up: route oral, dose 10 mg/kg, time <=24; conditions: in vivo

With Nc1ncc(-c2cc3ccccc3o2)c(N2CCC3(CCNC3=O)CC2)c1Cl the clearance [1] was 23.8 mL/min/kg, the Tmax [2] was 3 min and the AUC at 24 h [3] was 8.92 µM·h. For the same molecule, the inhibition [4] was > 50%, the Activity [5] was 61% and the Ki [6] was 0.242 µM. The GI50 [7] was 0.65 µM, the Tmax [8] was 20.4 min and the half-life [9] was 206 min. It also gave a Tmax [10] of 1.8 min, a Vd [11] of 1.57 L/kg and a Tmax [12] of 240 min. It also gave a viability at 10 µM [13] of 83.4%, an AUC at 24 h [14] of 25.1 µM·h and an Activity [15] of 1.73%. It also gave a pKa [16] of 5.27, a GI50 [17] of 4.88 µM and a clearance [18] of 54.2 mL/min/kg. It also gave an Activity [19] of 1.83%, a bioavailability [20] of 70% and a half-life [21] of 87 min. The GI50 [22] was 5.31 µM, the Activity [23] was 0.59% and the Activity [24] was 4.89%. For the same molecule, the AUC at 24 h [25] was 1.55 µM·h and the AUC at 24 h [26] was 2.56 µM·h.
